Data from ChEMBL document CHEMBL1152539, “Synthesis and evaluation of bioactive naphthoquinones from the Brazilian medicinal plant, Tabebuia avellanedae” (Bioorg Med Chem, 2009).
Converted amounts (≈) assume the structure as drawn.

Legend:
[1] = Antiproliferative activity against human skin fibroblast after 72 hrs by trypan blue exclusion assay; type: cell-based
Summary of the method: (§1)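 Cells were kept in DMEM with 10% fetal serum and exposed to four concentrations of compound for 72 h at 37 °C in humidified 5% CO₂. They were then stained with 0.25% trypan blue for 20 min, and viable cells were counted by light microscopy. IC₅₀ was derived from separate experiments run in triplicate.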

[2] = system: Hepatocyte; experiment: Antiproliferative activity against human hepatocytes after 72 hrs by trypan blue exclusion assay; type: cell-based; summary of the method: as §1
[3] = system: Raji; experiment: Inhibition of 12-O-tetradecanoylphorbol-13-acetate-induced EBV-early antigen activation in human Raji cells assessed as EA induction at 1000 molar ratio after 48 hrs by immunofluorescence technique relative to 12-O-tetradecanoylphorbol-13-acetate; type: cell-based; conditions: human gammaherpesvirus 4
Summary of the method: (§2)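 Raji cells were incubated for 48 h at 37 °C in medium with n-butyric acid (4 mM), TPA (32 pmol) and graded amounts of test compound. Smears were stained for EBV-EA by indirect immunofluorescence, and positive cells were counted among at least 500 cells. Assays were run in triplicate. Activity was expressed relative to the n-butyric acid plus TPA control, set as 100%.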

[4] = system: Raji; experiment: Inhibition of 12-O-tetradecanoylphorbol-13-acetate-induced EBV-early antigen activation in human Raji cells assessed as EA induction at 500 molar ratio after 48 hrs by immunofluorescence technique relative to 12-O-tetradecanoylphorbol-13-acetate; type: cell-based; set-up: scale not given: the % may be the effect or the level left; conditions: human gammaherpesvirus 4; summary of the method: as §2
[5] = system: Raji; experiment: Inhibition of 12-O-tetradecanoylphorbol-13-acetate-induced EBV-early antigen activation in human Raji cells assessed as EA induction at 100 molar ratio after 48 hrs by immunofluorescence technique relative to 12-O-tetradecanoylphorbol-13-acetate; type: cell-based; set-up: scale not given: the % may be the effect or the level left; conditions: human gammaherpesvirus 4; summary of the method: as §2
[6] = system: Raji; experiment: Inhibition of 12-O-tetradecanoylphorbol-13-acetate-induced EBV-early antigen activation in human Raji cells assessed as EA induction at 10 molar ratio after 48 hrs by immunofluorescence technique relative to 12-O-tetradecanoylphorbol-13-acetate; type: cell-based; set-up: scale not given: the % may be the effect or the level left; conditions: human gammaherpesvirus 4; summary of the method: as §2
[7] = Inhibition of 12-O-tetradecanoylphorbol-13-acetate-induced EBV-early antigen activation in human Raji cells after 48 hrs by immunofluorescence technique; type: cell-based, human gammaherpesvirus 4; summary of the method: as §2
[8] = Cytotoxicity against human Raji cells assessed as cell viability at 1000 molar ratio after 48 hrs by trypan blue staining; type: cell-based; conditions: read-out: Activity
Summary of the method: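 Raji cells were exposed for 48 h at 37 °C to n-butyric acid (4 mM), TPA (32 pmol) and test compound, as in the EBV-EA induction setup. Viability of the treated cells was then measured by trypan blue staining.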

[9] = Anticancer activity against DMBA/TPA-induced skin cancer in mouse assessed as incidence of papilloma at 85 nmol administered before TPA challenge measured after 10 weeks; type: functional
Summary of the method: (§3)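 Mouse two-stage skin model: DMBA 390 nmol in 0.1 mL acetone applied topically by pipet. One week later, the same skin site was painted with test compound (85 nmol in acetone) or acetone alone, 60 min before TPA (1.7 nmol). Tumor response was scored as the average number of papillomas per mouse and the percentage of mice bearing papillomas.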

[10] = Anticancer activity against DMBA/TPA-induced skin cancer in mouse assessed as incidence of papilloma at 85 nmol administered before TPA challenge measured after 15 weeks; type: functional; summary of the method: as §3
[11] = Anticancer activity against DMBA/TPA-induced skin cancer in mouse assessed as incidence of papilloma at 85 nmol administered before TPA challenge measured after 20 weeks; type: functional; summary of the method: as §3
[12] = Anticancer activity against DMBA/TPA-induced skin cancer in mouse assessed as number of papillomas per mouse at 85 nmol administered before TPA challenge measured after 20 weeks; type: functional; summary of the method: as §3
[13] = system: Bacillus subtilis; experiment: Antimicrobial activity against Bacillus subtilis NBRC3134 after 24 hrs by broth dilution method; type: functional; conditions: NBRC3134, 24 h
Summary of the method: (§4)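 Modified NCCLS broth dilution. A 50 µL aliquot of bacterial cells (10⁶/mL in 0.85% NaCl) was added to 1 mL Mueller-Hinton broth containing compound over a 0.1–100 range.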

[14] = system: Staphylococcus aureus; experiment: Antimicrobial activity against Staphylococcus aureus NBRC13276 after 24 hrs by broth dilution method; type: functional; conditions: NBRC13276, 24 h; summary of the method: as §4
[15] = system: Bacillus mycoides; experiment: Antimicrobial activity against Bacillus mycoides ATCC 11778 after 24 hrs by broth dilution method; type: functional; conditions: ATCC 11778, 24 h; summary of the method: as §4
[16] = system: Escherichia coli; experiment: Antimicrobial activity against Escherichia coli ATCC 11775 after 24 hrs by broth dilution method; type: functional; conditions: ATCC 11775, 24 h; summary of the method: as §4
[17] = system: Pseudomonas aeruginosa; experiment: Antimicrobial activity against Pseudomonas aeruginosa NBRC13275 after 24 hrs by broth dilution method; type: functional; conditions: NBRC13275, 24 h; summary of the method: as §4
[18] = system: Salmonella enteritidis; experiment: Antimicrobial activity against Salmonella enteritidis OPS10 after 24 hrs by broth dilution method; type: functional, Salmonella enterica subsp. enterica serovar Enteritidis; conditions: Salmonella enterica, OPS10, 24 h; summary of the method: as §4
[19] = system: Naganishia albida; experiment: Antimicrobial activity against Cryptococcus albidus NBRC0378 after 24 hrs by broth dilution method; type: functional; conditions: NBRC0378, 24 h
[20] = system: Candida albicans; experiment: Antimicrobial activity against Candida albicans NBRC1060 after 3-5 days by broth dilution method; conditions: NBRC1060, 3-5 days
[21] = system: Penicillium expansum; experiment: Antimicrobial activity against Penicillium expansum NBRC8800 after 3-5 days by broth dilution method; conditions: NBRC8800, 3-5 days
[22] = system: Aspergillus fumigatus; experiment: Antimicrobial activity against Aspergillus fumigatus NBRC4400 after 3-5 days by broth dilution method; conditions: NBRC4400, 3-5 days
[23] = system: Paecilomyces variotii; experiment: Antimicrobial activity against Paecilomyces variotii NBRC4855 after 3-5 days by broth dilution method; conditions: NBRC4855, 3-5 days
[24] = system: Saccharomyces cerevisiae; experiment: Antimicrobial activity against Saccharomyces cerevisiae NBRC10114 after 3-5 days by broth dilution method; conditions: NBRC10114, 3-5 days
[25] = system: PC-3; experiment: Antiproliferative activity against human PC3 cells after 72 hrs by trypan blue exclusion assay; type: functional, cell-based; conditions: PC-3, 72 h; summary of the method: as §1
[26] = system: A549; experiment: Antiproliferative activity against human A549 cells after 72 hrs by trypan blue exclusion assay; type: functional, cell-based; conditions: A549, 72 h; summary of the method: as §1
[27] = system: MCF7; experiment: Antiproliferative activity against human MCF7 cells after 72 hrs by trypan blue exclusion assay; type: functional, cell-based; conditions: MCF7, 72 h; summary of the method: as §1
[28] = Antiproliferative activity against human Hs888Lu cells after 72 hrs by trypan blue exclusion assay; type: cell-based; summary of the method: as §1
[29] = Antiproliferative activity against human SVCT-M12 cells after 72 hrs by trypan blue exclusion assay; type: cell-based; conditions: SVCT-M12, 72 h; summary of the method: as §1
[30] = system: Aspergillus fumigatus; experiment: Antimicrobial activity against Aspergillus fumigatus NBRC4400 after 24 hrs by broth dilution method; type: functional; conditions: NBRC4400, 24 h
[31] = system: Paecilomyces variotii; experiment: Antimicrobial activity against Paecilomyces variotii NBRC4855 after 24 hrs by broth dilution method; type: functional; conditions: NBRC4855, 24 h
[32] = system: Candida albicans; experiment: Antimicrobial activity against Candida albicans NBRC1060 after 24 hrs by broth dilution method; type: functional; conditions: NBRC1060, 24 h
[33] = system: Penicillium expansum; experiment: Antimicrobial activity against Penicillium expansum NBRC8800 after 24 hrs by broth dilution method; type: functional; conditions: NBRC8800, 24 h
[34] = system: Naganishia albida; experiment: Antimicrobial activity against Cryptococcus albidus NBRC0378 after 3-5 days by broth dilution method; conditions: NBRC0378, 3-5 days

SMILES	IC50 [7] [mol ratio/32 pmol TPA]	MIC [13] [µg/mL]	MIC [14] [µg/mL]	MIC [15] [µg/mL]	MIC [16] [µg/mL]	MIC [17] [µg/mL]	MIC [18] [µg/mL]	MIC [24] [µg/mL]	IC50 [26] [µM]	IC50 [27] [µM]	EC50 [1] [µM]	EC50 [2] [µM]	EA induction relative to TPA control [3] [%]	Activity [4] [%]	Activity [5] [%]	Activity [6] [%]	viability at 48 h, 1000 molar ratio [8] [%]	Activity [9] [%]	Activity [10] [%]	Activity [11] [%]	other results
C[C@@H](O)c1cc2c(o1)C(=O)c1cccc(O)c1C2=O	38.9	0.78 (≈ 3.02 µM)	3.13 (≈ 12.1 µM)	0.78 (≈ 3.02 µM)	> 100	> 100	> 100	3.13 (≈ 12.1 µM)	–	–	39.7	29.8	0	9.7	24.7	59.4	70	7	47	67	Activity [12]: 3.9; MIC [19]: 1.56 µg/mL (≈ 6.04 µM); MIC [20]: 25 µg/mL (≈ 96.8 µM); MIC [21]: 25 µg/mL (≈ 96.8 µM); MIC [22]: 12.5 µg/mL (≈ 48.4 µM); MIC [23]: 25 µg/mL (≈ 96.8 µM)
CC1(C)CCC2=C(O1)c1ccccc1C(=O)C2=O [LAPACHONE]	210	–	–	–	–	–	–	–	4.21	9.96	–	–	4.7	21.7	50.4	73.1	50	–	–	–	IC50 [25]: 1.13 µM
C[C@H](O)c1cc2c(o1)C(=O)c1cccc(O)c1C2=O	33.2	0.78 (≈ 3.02 µM)	3.13 (≈ 12.1 µM)	0.78 (≈ 3.02 µM)	> 100	> 100	> 100	3.13 (≈ 12.1 µM)	0.78	0.51	11.1	11.1	0	4.4	16.9	50	60	7	47	67	EC50 [28]: 5.51 µM; EC50 [29]: 3.36 µM; Activity [12]: 3.9; MIC [19]: 1.56 µg/mL (≈ 6.04 µM); MIC [30]: 12.5 µg/mL (≈ 48.4 µM); MIC [31]: 25 µg/mL (≈ 96.8 µM); MIC [20]: 25 µg/mL (≈ 96.8 µM); MIC [21]: 25 µg/mL (≈ 96.8 µM)

Further lines, with some results ahead:

IC50 [7] [mol ratio/32 pmol TPA]	MIC [13] [µg/mL]	MIC [14] [µg/mL]	MIC [15] [µg/mL]	MIC [16] [µg/mL]	MIC [17] [µg/mL]	MIC [18] [µg/mL]	MIC [24] [µg/mL]	IC50 [26] [µM]	IC50 [27] [µM]	SMILES	EC50 [1] [µM]	EC50 [2] [µM]	EA induction relative to TPA control [3] [%]	Activity [4] [%]	Activity [5] [%]	Activity [6] [%]	viability at 48 h, 1000 molar ratio [8] [%]	Activity [9] [%]	Activity [10] [%]	Activity [11] [%]	other results
345	–	–	–	–	–	–	–	–	–	COc1cc(/C=C/C(=O)CC(=O)/C=C/c2ccc(O)c(OC)c2)ccc1O [CURCUMIN]	–	–	8.9	40.3	74.5	95.8	–	–	–	–	–
37.2	1.56 (≈ 6.09 µM)	1.56 (≈ 6.09 µM)	0.78 (≈ 3.04 µM)	> 100	> 100	> 100	1.56 (≈ 6.09 µM)	2	0.78	CC(=O)c1cc2c(o1)C(=O)c1cccc(O)c1C2=O	–	–	0	7.1	23.7	56	60	–	–	–	IC50 [25]: 0.84 µM; EC50 [28]: 7.7 µM; EC50 [29]: 7.7 µM; MIC [32]: > 100 µg/mL; MIC [33]: 50 µg/mL (≈ 195 µM); MIC [34]: 1.56 µg/mL (≈ 6.09 µM); MIC [22]: 100 µg/mL (≈ 390 µM); MIC [23]: 100 µg/mL (≈ 390 µM)
306	–	–	–	–	–	–	–	–	–	CC(O)c1cc2c(o1)C(=O)c1c(O)cccc1C2=O (racemic)	–	–	8.9	28.4	59	84.6	60	–	–	–	–
